Results as given in ChEMBL document CHEMBL3877264, “Quinolidene-rhodanine conjugates: Facile synthesis and biological evaluation” (Eur J Med Chem, 2017).
In brackets after ≈: the same amount, converted by molar mass.

Experiments:
Escherichia coli [1] = experiment: Growth inhibition of Escherichia coli NCIM 2688 at 3 ug/ml measured after 8 hrs relative to control; assay type: functional; details: NCIM 2688, 8 h, read-out: GI
Procedure, shortened: (§1)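 Bacteria grown in LB at 37 °C and 180 rpm to OD 1. Compounds added to wells, then 0.1% inoculum of 1 OD culture (620 nm). Growth read as OD at 620 nm after 8 h for gram-negative and after 12 h for gram-positive strains.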

[2] = Selectivity index, ratio of GI50 for human HeLa cells to MIC for Mycobacterium tuberculosis H37Ra ATCC 25177 at dormant stage; assay type: toxicity, cell-based; details: read-out: Selectivity Index
Procedure, shortened: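 SI is the cell-line GI50 divided by the dormant-stage mycobacterial MIC. […] THP-1 macrophages were PMA-differentiated for 24 h.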

[3] = Cytotoxicity against human PANC1 cells measured after 48 hrs by MTT assay; assay type: toxicity, cell-based, PANC-1
[4] = test system: Mycobacterium tuberculosis; experiment: Growth inhibition of Mycobacterium tuberculosis H37Ra ATCC 25177 at dormant stage at 6.25 ug/ml measured after 12 days by XTT dye based two fold dilution method relative to control; assay type: functional; details: H37Ra ATCC 25177, 288 h, read-out: GI
Procedure, shortened: (§2)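 MTB H37Ra was grown in Dubos medium, then exposed in Mycobacterium pheli minimal medium (pH 6.6) to compounds dissolved in DMSO. The assay ended on day 8 (active) or day 12 (dormant). Viable cells were measured by XTT reduction menadione assay at 470 nm, blank-corrected, relative to vehicle control. Triplicates were expressed as mean ± SD. MIC came from dose-response curves.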

[5] = test system: Mycobacterium tuberculosis; experiment: Growth inhibition of Mycobacterium bovis BCG ATCC 35743 at dormant stage at 30 ug/ml measured after 12 days by nitrate reductase dye based two fold dilution method relative to control; assay type: functional; details: BCG str. ATCC 35743, 288 h, read-out: GI
Procedure, shortened: (§3)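 M. bovis BCG was grown in Dubos medium and assayed in Mycobacterium pheli minimal medium (pH 6.6), with compounds from DMSO stocks. Incubation lasted 8 days for active and 12 days for dormant cultures. Viability was read by nitrate reductase at 540 nm against cell-free blanks, with vehicle set as 100% growth. Primary screen was at 30, 10 and 3 µg/ml, in triplicate, mean ± SD. MIC was taken from dose-response curves.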

[6] = test system: Mycobacterium tuberculosis; experiment: Growth inhibition of Mycobacterium tuberculosis H37Ra ATCC 25177 at active stage at 50 ug/ml measured after 8 days by XTT dye based two fold dilution method relative to control; assay type: functional; details: H37Ra ATCC 25177, 192 h, read-out: GI; procedure, shortened: as §2
Bacillus subtilis = experiment: Growth inhibition of Bacillus subtilis NCIM 2079 at 10 ug/ml measured after 12 hrs relative to control; assay type: functional; details: NCIM 2079, 12 h, read-out: GI; procedure, shortened: as §1
[7] = test system: Mycobacterium tuberculosis; experiment: Growth inhibition of Mycobacterium bovis BCG ATCC 35743 at dormant stage at 3.13 ug/ml measured after 12 days by nitrate reductase dye based two fold dilution method relative to control; assay type: functional; details: BCG str. ATCC 35743, 288 h, read-out: GI; procedure, shortened: as §3
[8] = Cytotoxicity against human A549 cells measured after 48 hrs by MTT assay; assay type: toxicity, cell-based
[9] = test system: Mycobacterium tuberculosis; experiment: Growth inhibition of Mycobacterium bovis BCG ATCC 35743 at active stage at 0.78 ug/ml measured after 8 days by nitrate reductase dye based two fold dilution method relative to control; assay type: functional; details: BCG str. ATCC 35743, 192 h, read-out: GI; procedure, shortened: as §3
[10] = Cytotoxicity against […]-differentiated human THP1 cells assessed as growth inhibition at 100 ug/ml measured after 48 hrs by MTT assay relative to control; assay type: toxicity, cell-based, THP-1; details: read-out: GI
Procedure, shortened: (§4)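 MTT assay with 48 h compound exposure. THP-1 macrophages made by 24 h PMA treatment. Each concentration tested in triplicate in one experiment. % cytotoxicity = (control−test)/(control−blank)×100, with control = cells + DMSO and blank = medium without cells. IC50 from % survival versus concentration plots.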

[11] = test system: Mycobacterium tuberculosis; experiment: Growth inhibition of Mycobacterium bovis BCG ATCC 35743 at active stage at 50 ug/ml measured after 8 days by nitrate reductase dye based two fold dilution method relative to control; assay type: functional; details: BCG str. ATCC 35743, 192 h, read-out: GI
[12] = test system: Mycobacterium tuberculosis; experiment: Growth inhibition of Mycobacterium bovis BCG ATCC 35743 at dormant stage at 6.25 ug/ml measured after 12 days by nitrate reductase dye based two fold dilution method relative to control; assay type: functional; details: BCG str. ATCC 35743, 288 h, read-out: GI; procedure, shortened: as §3
Staphylococcus aureus [13] = experiment: Antibacterial activity against of Staphylococcus aureus NCIM 2010 measured after 12 hrs; assay type: functional; details: NCIM 2010, 12 h; procedure, shortened: as §1
[14] = Antifungal activity against Fusarium oxysporum NCIM 1332 by standard agar method; assay type: functional
Procedure, shortened: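 MICs determined by standard agar method; DMSO as solvent control.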

Escherichia coli [15] = experiment: Growth inhibition of Escherichia coli NCIM 2688 at 30 ug/ml measured after 8 hrs relative to control; assay type: functional; details: NCIM 2688, 8 h, read-out: GI; procedure, shortened: as §1
[16] = test system: Mycobacterium tuberculosis; experiment: Growth inhibition of Mycobacterium tuberculosis H37Ra ATCC 25177 at dormant stage at 25 ug/ml measured after 12 days by XTT dye based two fold dilution method relative to control; assay type: functional; details: H37Ra ATCC 25177, 288 h, read-out: GI; procedure, shortened: as §2
Pseudomonas fluorescens = experiment: Antibacterial activity against Pseudomonas fluorescens NCIM 2036 measured after 8 hrs; assay type: functional; details: NCIM 2036, 8 h; procedure, shortened: as §1
Staphylococcus aureus [17] = experiment: Growth inhibition of Staphylococcus aureus NCIM 2010 at 10 ug/ml measured after 12 hrs relative to control; assay type: functional; details: NCIM 2010, 12 h, read-out: GI; procedure, shortened: as §1
[18] = test system: Mycobacterium tuberculosis; experiment: Growth inhibition of Mycobacterium bovis BCG ATCC 35743 at dormant stage at 10 ug/ml measured after 12 days by nitrate reductase dye based two fold dilution method relative to control; assay type: functional; details: BCG str. ATCC 35743, 288 h, read-out: GI; procedure, shortened: as §3
Escherichia coli [19] = experiment: Growth inhibition of Escherichia coli NCIM 2688 at 10 ug/ml measured after 8 hrs relative to control; assay type: functional; details: NCIM 2688, 8 h, read-out: GI; procedure, shortened: as §1
[20] = Cytotoxicity against human THP1 cells assessed as growth inhibition at 100 ug/ml measured after 48 hrs by MTT assay relative to control; assay type: toxicity, cell-based, THP-1; details: read-out: GI; procedure, shortened: as §4
[21] = test system: Mycobacterium tuberculosis; experiment: Growth inhibition of Mycobacterium bovis BCG ATCC 35743 at active stage at 100 ug/ml measured after 8 days by nitrate reductase dye based two fold dilution method relative to control; assay type: functional; details: BCG str. ATCC 35743, 192 h, read-out: GI
[22] = test system: Mycobacterium tuberculosis; experiment: Growth inhibition of Mycobacterium tuberculosis H37Ra ATCC 25177 at dormant stage at 12.5 ug/ml measured after 12 days by XTT dye based two fold dilution method relative to control; assay type: functional; details: H37Ra ATCC 25177, 288 h, read-out: GI
Staphylococcus aureus [23] = experiment: Growth inhibition of Staphylococcus aureus NCIM 2010 at 30 ug/ml measured after 12 hrs relative to control; assay type: functional; details: NCIM 2010, 12 h, read-out: GI; procedure, shortened: as §1
[24] = test system: Mycobacterium tuberculosis; experiment: Growth inhibition of Mycobacterium bovis BCG ATCC 35743 at active stage measured after 8 days by nitrate reductase dye based two fold dilution method; assay type: functional; details: BCG str. ATCC 35743, 192 h; procedure, shortened: as §3
[25] = test system: Mycobacterium tuberculosis; experiment: Growth inhibition of Mycobacterium tuberculosis H37Ra ATCC 25177 at dormant stage at 3.13 ug/ml measured after 12 days by XTT dye based two fold dilution method relative to control; assay type: functional; details: H37Ra ATCC 25177, 288 h, read-out: GI; procedure, shortened: as §2
[26] = test system: Mycobacterium tuberculosis; experiment: Growth inhibition of Mycobacterium bovis BCG ATCC 35743 at dormant stage at 3 ug/ml measured after 12 days by nitrate reductase dye based two fold dilution method relative to control; assay type: functional; details: BCG str. ATCC 35743, 288 h, read-out: GI; procedure, shortened: as §3
[27] = Cytotoxicity against human HeLa cells at 100 ug/ml assessed as growth inhibition measured after 48 hrs by MTT assay relative to control; assay type: toxicity, cell-based; details: read-out: GI
Escherichia coli [28] = experiment: Antibacterial activity against Escherichia coli NCIM 2688 measured after 8 hrs; assay type: functional; details: NCIM 2688, 8 h; procedure, shortened: as §1

Row | Compound | inhibition of growth at 3 µg/mL (Escherichia coli [1]) [%] | selectivity ratio [2] | GI50 at 48 h [3] [µg/mL] | inhibition of growth at 6.25 µg/mL [4] [%] | inhibition of growth at 30 µg/mL [5] [%] | inhibition of growth at 50 µg/mL [6] [%] | inhibition of growth at 10 µg/mL (Bacillus subtilis) [%] | inhibition of growth at 3.13 µg/mL [7] [%] | GI50 at 48 h [8] [µg/mL] | inhibition of growth at 0.78 µg/mL [9] [%] | inhibition at 48 h, 100 ug/ml [10] [%] | inhibition of growth at 50 µg/mL [11] [%] | inhibition of growth at 6.25 µg/mL [12] [%] | MIC (Staphylococcus aureus [13]) [µg/mL] | MIC [14] [µg/mL] | inhibition of growth at 30 µg/mL (Escherichia coli [15]) [%] | inhibition of growth at 25 µg/mL [16] [%] | MIC (Pseudomonas fluorescens) [µg/mL] | inhibition of growth at 10 µg/mL (Staphylococcus aureus [17]) [%] | inhibition of growth at 10 µg/mL [18] [%] | also measured
1 | O=C1NC(=S)S/C1=C\c1cc2cc(F)ccc2nc1Cl | 18.9 | 5.6 | > 100 | 73.1 | 76.5 | 119 | 2.58 | 25.5 | > 100 | -54.6 | 19.2 | 99 | 100 | 22.6 (≈ 69.7 µM) | 25 (≈ 77 µM) | 46.4 | 95.7 | > 30 | 71.3 | 16.9 | inhibition of growth at 10 µg/mL (Escherichia coli [19]): 27.5%; inhibition at 48 h, 100 ug/ml [20]: 26.3%; inhibition of growth at 100 µg/mL [21]: 97.7%; inhibition of growth at 12.5 µg/mL [22]: 87.3%; inhibition of growth at 30 µg/mL (Staphylococcus aureus [23]): 101%; IC50 [24]: 2.4 µg/mL (≈ 7.39 µM); IC90 [24]: 4.2 µg/mL (≈ 12.9 µM); inhibition of growth at 3.13 µg/mL [25]: 28.4%; inhibition of growth at 3 µg/mL [26]: 0.38%; inhibition at 48 h, 100 ug/ml [27]: 20%; MIC (Escherichia coli [28]): > 30 µg/mL
2 | Cc1cccc2cc(/C=C3\SC(=S)NC3=O)c(Cl)nc12 | 26.2 | 7.8 | > 100 | 38.3 | 60.5 | 102 | -0.291 | -5.18 | > 100 | -28.7 | 2.58 | 98.4 | 62.9 | > 30 | 200 (≈ 623 µM) | 39.9 | 103 | > 30 | -9.23 | -5.12 | inhibition of growth at 10 µg/mL (Escherichia coli [19]): 27.5%; inhibition at 48 h, 100 ug/ml [20]: 13.2%; inhibition of growth at 100 µg/mL [21]: 93.2%; inhibition of growth at 12.5 µg/mL [22]: 49.2%; inhibition of growth at 30 µg/mL (Staphylococcus aureus [23]): 12.6%; IC50 [24]: 3.7 µg/mL (≈ 11.5 µM); IC90 [24]: 6.5 µg/mL (≈ 20.3 µM); inhibition of growth at 3.13 µg/mL [25]: -0.35%; inhibition of growth at 3 µg/mL [26]: -6.23%; inhibition at 48 h, 100 ug/ml [27]: 32.1%; MIC (Escherichia coli [28]): > 30 µg/mL
